Holding throughout (format): functional
One experiment concerns Streptococcus pneumoniae. Briefly: Antibacterial activity was determined against gram positive organism, Streptococcus pneumoniae SV-1. The settings on record: Streptococcus pneumoniae; read-out: MIC. The method in brief: (§1)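 MIC (µg/mL) by standard microtitration against a panel of 10 Gram-positive and Gram-negative organisms; values averaged from multiple experiments.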

The test system of experiment [1] is Staphylococcus aureus. Briefly: Antibacterial activity was determined against gram positive organism, Staphylococcus aureus H228. The settings on record: Staphylococcus aureus; read-out: MIC. The method in brief: as §1
For experiment [2], the system named is Staphylococcus aureus. Briefly: Antibacterial activity was determined against gram positive organism, Staphylococcus aureus UC76. A digest of the protocol:
as §1

For experiment [3], the system named is Bacteria. Briefly: Antibacterial activity was determined against gram negative organism, Providencia rettgeri. M1771. The conditions noted are these: Bacteria; read-out: MIC. A digest of the protocol:
as §1

A further experiment has as its system Enterobacter cloacae. Put plainly: Antibacterial activity was determined against gram negative organism, Enterobacter cloacae MA2646. The settings on record: Enterobacter cloacae; read-out: MIC.
Another experiment has as its system Pseudomonas aeruginosa. Put plainly: Antibacterial activity was determined against gram negative organism, Pseudomonas aeruginosa UI-18. The settings on record: Pseudomonas aeruginosa; read-out: MIC. A digest of the protocol:
as §1

Experiment [4] deals with DNA gyrase (Escherichia coli) (UniProt P0AES6+P0AES4). Briefly: Minimum inhibitory concentration against Escherichia coli DNA-gyrase in supercoiling assay.
Another experiment has as its system Escherichia coli. Briefly: Antibacterial activity was determined against gram negative organism, Escherichia coli vogel. The settings on record: Escherichia coli; read-out: MIC. A digest of the protocol: as §1
Experiment [5] concerns Bacteria. Put plainly: MIC ratio measured as the mean MICs of gram-negative bacteria. A digest of the protocol: (§2)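 Geometric mean of the microtitration MICs (µg/mL) over the Gram-negative organisms, and separately over the Gram-positive organisms, of the 10-strain panel; individual MICs averaged from multiple experiments.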
The subject of experiment [6] is Bacteria. Briefly: MIC ratio measured as the mean MICs of gram-positive bacteria. A digest of the protocol:
as §2

The next experiment relates to Streptococcus pyogenes. Briefly: Antibacterial activity was determined against gram positive organism, Streptococcus pyogenes C203. The conditions noted are these: Streptococcus pyogenes; read-out: MIC. The method in brief: as §1
The subject of another experiment is Enterococcus faecalis. Briefly: Antibacterial activity was determined against gram positive organism, Streptococcus faecalis MGH-2. The conditions noted are these: Enterococcus faecalis; read-out: MIC. A digest of the protocol: as §1
In the next experiment the test system is Klebsiella pneumoniae. Put plainly: Antibacterial activity was determined against gram negative organism, Klebsiella pneumoniae MGH-2. The conditions noted are these: Klebsiella pneumoniae; read-out: MIC. A digest of the protocol:
as §1

The mark [7] stands for this setting: Staphylococcus aureus, read-out: MIC.

Structures are written as SMILES. Values after ≈ are worked out from the molar mass of the structure shown.

Consider `CCn1cc(C(=O)O)c(=O)c2cc(F)c(N3CCC(N)C3)cc21` (centres undefined), for which the MIC in the experiment on Streptococcus pneumoniae was determined as 0.4 µg/mL (≈ 1.25 µM); in the experiment with Staphylococcus aureus [1], 0.8 µg/mL (≈ 2.51 µM); in the experiment on Staphylococcus aureus [2] it was 0.1 µg/mL (≈ 0.313 µM); in the experiment on Bacteria [3], 0.2 µg/mL (≈ 0.626 µM); with Enterobacter cloacae, 0.1 µg/mL (≈ 0.313 µM); with Pseudomonas aeruginosa, 0.8 µg/mL (≈ 2.51 µM). The MIC is 2.5 µg/mL (≈ 7.83 µM) in experiment [4]; 0.1 µg/mL (≈ 0.313 µM) with Escherichia coli; 0.4 µg/mL (≈ 1.25 µM) with Streptococcus pyogenes; 0.8 µg/mL (≈ 2.51 µM) with Enterococcus faecalis; 0.2 µg/mL (≈ 0.626 µM) in the experiment with Klebsiella pneumoniae. Also, the Geometric mean MIC over Gram-negative bacteria (µg/mL) in the experiment on Bacteria [5] was 0.13. The “Geometric mean MIC over Gram-positive bacteria (µg/mL)” value with Bacteria [6] came to 0.4.

On to `CCn1cc(C(=O)O)c(=O)c2cc(F)c(N3CCNC(C)C3)c(Cl)c21` (centres undefined), for which the MIC in the experiment with Streptococcus pneumoniae amounted to 3.1 µg/mL (≈ 8.43 µM); in the experiment on Staphylococcus aureus [1], 1.6 µg/mL (≈ 4.35 µM); against Staphylococcus aureus [2] it was 0.4 µg/mL (≈ 1.09 µM); with Bacteria [3], 0.8 µg/mL (≈ 2.18 µM); with Enterobacter cloacae, 0.2 µg/mL (≈ 0.544 µM); with Pseudomonas aeruginosa, 6.3 µg/mL (≈ 17.1 µM). Moreover, the MIC in [4] was 5 µg/mL (≈ 13.6 µM); in the experiment with Escherichia coli, 0.2 µg/mL (≈ 0.544 µM); with Streptococcus pyogenes, 3.1 µg/mL (≈ 8.43 µM); in the experiment on Enterococcus faecalis, 3.1 µg/mL (≈ 8.43 µM); in the experiment on Klebsiella pneumoniae it was 0.4 µg/mL (≈ 1.09 µM). Moreover, the Geometric mean MIC over Gram-negative bacteria (µg/mL) with Bacteria [5] turned out to be 0.6. In addition, in the experiment with Bacteria [6], the “Geometric mean MIC over Gram-positive bacteria (µg/mL)” value is on record as 1.8.

As to `CCn1cc(C(=O)O)c(=O)c2c(N)c(F)c(N3CCNC(C)C3)c(F)c21` (centres undefined), the MIC came out at 3.1 µg/mL (≈ 8.46 µM) in the experiment on Streptococcus pneumoniae; 1.6 µg/mL (≈ 4.37 µM) in the experiment with Staphylococcus aureus [1]; 0.4 µg/mL (≈ 1.09 µM) in the experiment with Staphylococcus aureus [2] (setting [7]); 1.6 µg/mL (≈ 4.37 µM) in the experiment on Bacteria [3]; 0.2 µg/mL (≈ 0.546 µM) with Enterobacter cloacae; 3.1 µg/mL (≈ 8.46 µM) with Pseudomonas aeruginosa. Further, the MIC in experiment [4] stood at 7.5 µg/mL (≈ 20.5 µM); in the experiment on Escherichia coli, 0.2 µg/mL (≈ 0.546 µM); in the experiment with Streptococcus pyogenes, 6.3 µg/mL (≈ 17.2 µM); with Enterococcus faecalis it was 3.1 µg/mL (≈ 8.46 µM); in the experiment on Klebsiella pneumoniae, 0.4 µg/mL (≈ 1.09 µM). The Geometric mean MIC over Gram-negative bacteria (µg/mL) in the experiment on Bacteria [5] was found to be 0.6. Moreover, in the experiment with Bacteria [6], the “Geometric mean MIC over Gram-positive bacteria (µg/mL)” value worked out at 2.07.

Regarding `CCn1cc(C(=O)O)c(=O)c2c(N)c(F)c(N3CCNCC3)c(Cl)c21`, the MIC in the experiment on Streptococcus pneumoniae stood at 3.1 µg/mL (≈ 8.41 µM); in the experiment with Staphylococcus aureus [1], 3.1 µg/mL (≈ 8.41 µM); with Staphylococcus aureus [2] (setting [7]), 0.4 µg/mL (≈ 1.08 µM); in the experiment on Bacteria [3], 1.6 µg/mL (≈ 4.34 µM); in the experiment on Enterobacter cloacae, 0.4 µg/mL (≈ 1.08 µM); with Pseudomonas aeruginosa it was 6.3 µg/mL (≈ 17.1 µM). The MIC worked out at 5 µg/mL (≈ 13.6 µM) in experiment [4]; 0.2 µg/mL (≈ 0.542 µM) with Escherichia coli; 3.1 µg/mL (≈ 8.41 µM) in the experiment on Streptococcus pyogenes; 6.3 µg/mL (≈ 17.1 µM) in the experiment with Enterococcus faecalis; 0.4 µg/mL (≈ 1.08 µM) in the experiment with Klebsiella pneumoniae. Besides, in the experiment on Bacteria [5], the Geometric mean MIC over Gram-negative bacteria (µg/mL) worked out at 0.79. Besides, in the experiment on Bacteria [6], the “Geometric mean MIC over Gram-positive bacteria (µg/mL)” value is 2.37.

With `CCn1cc(C(=O)O)c(=O)c2cc(F)c(N3CCNCC3)c(F)c21`, the MIC with Streptococcus pneumoniae is 3.1 µg/mL (≈ 9.19 µM); with Staphylococcus aureus [1], 1.6 µg/mL (≈ 4.74 µM); against Staphylococcus aureus [2], 0.4 µg/mL (≈ 1.19 µM); with Bacteria [3] it was 0.2 µg/mL (≈ 0.593 µM); with Enterobacter cloacae, 0.1 µg/mL (≈ 0.296 µM); with Pseudomonas aeruginosa, 0.8 µg/mL (≈ 2.37 µM). Besides, the MIC in experiment [4] was 2.5 µg/mL (≈ 7.41 µM); in the experiment on Escherichia coli it was 0.1 µg/mL (≈ 0.296 µM); in the experiment on Streptococcus pyogenes, 3.1 µg/mL (≈ 9.19 µM); in the experiment with Enterococcus faecalis, 1.6 µg/mL (≈ 4.74 µM); with Klebsiella pneumoniae, 0.1 µg/mL (≈ 0.296 µM). The Geometric mean MIC over Gram-negative bacteria (µg/mL) in the experiment on Bacteria [5] is 0.17. The “Geometric mean MIC over Gram-positive bacteria (µg/mL)” value in the experiment with Bacteria [6] was 1.58.

As for `CCNCC1CCN(c2cc3c(c(N)c2F)c(=O)c(C(=O)O)cn3CC)C1` (centres undefined), the MIC in the experiment with Streptococcus pneumoniae turned out to be 0.4 µg/mL (≈ 1.06 µM); with Staphylococcus aureus [1] it was 0.8 µg/mL (≈ 2.13 µM); in the experiment with Staphylococcus aureus [2] (setting [7]) it was 0.1 µg/mL (≈ 0.266 µM); in the experiment with Bacteria [3] it was 12.5 µg/mL (≈ 33.2 µM); with Enterobacter cloacae, 1.6 µg/mL (≈ 4.25 µM); in the experiment with Pseudomonas aeruginosa it was 25 µg/mL (≈ 66.4 µM). Also, the MIC in experiment [4] was 7.5 µg/mL (≈ 19.9 µM); in the experiment with Escherichia coli it was 0.8 µg/mL (≈ 2.13 µM); in the experiment with Streptococcus pyogenes, 0.8 µg/mL (≈ 2.13 µM); in the experiment on Enterococcus faecalis, 0.8 µg/mL (≈ 2.13 µM); with Klebsiella pneumoniae it was 3.1 µg/mL (≈ 8.24 µM). Moreover, in the experiment with Bacteria [5], the Geometric mean MIC over Gram-negative bacteria (µg/mL) came to 4.15. Also, the “Geometric mean MIC over Gram-positive bacteria (µg/mL)” value in the experiment with Bacteria [6] stood at 0.46.

Turning to `CCNCC1CCN(c2cc3c(cc2F)c(=O)c(C(=O)O)cn3CC)C1` (centres undefined), the MIC came out at 0.2 µg/mL (≈ 0.553 µM) in the experiment on Streptococcus pneumoniae; 0.2 µg/mL (≈ 0.553 µM) in the experiment with Staphylococcus aureus [1]; 0.1 µg/mL (≈ 0.277 µM) against Staphylococcus aureus [2]; 1.6 µg/mL (≈ 4.43 µM) in the experiment on Bacteria [3]; 0.4 µg/mL (≈ 1.11 µM) in the experiment with Enterobacter cloacae; 3.1 µg/mL (≈ 8.58 µM) in the experiment on Pseudomonas aeruginosa. The MIC worked out at 2.5 µg/mL (≈ 6.92 µM) in [4]; 0.1 µg/mL (≈ 0.277 µM) in the experiment on Escherichia coli; 0.1 µg/mL (≈ 0.277 µM) with Streptococcus pyogenes; 0.2 µg/mL (≈ 0.553 µM) in the experiment on Enterococcus faecalis; 0.4 µg/mL (≈ 1.11 µM) with Klebsiella pneumoniae. For the same compound, the Geometric mean MIC over Gram-negative bacteria (µg/mL) in the experiment with Bacteria [5] came to 0.6. Further, the “Geometric mean MIC over Gram-positive bacteria (µg/mL)” value in the experiment with Bacteria [6] stood at 0.15.

Turning to `CCn1cc(C(=O)O)c(=O)c2cc(F)c(N3CCNC(C)C3)cc21` (centres undefined), the MIC was found to be 1.6 µg/mL (≈ 4.8 µM) with Streptococcus pneumoniae; 1.6 µg/mL (≈ 4.8 µM) in the experiment on Staphylococcus aureus [1]; 0.2 µg/mL (≈ 0.6 µM) in the experiment with Staphylococcus aureus [2]; 0.2 µg/mL (≈ 0.6 µM) with Bacteria [3]; 0.1 µg/mL (≈ 0.3 µM) in the experiment with Enterobacter cloacae; 1.6 µg/mL (≈ 4.8 µM) in the experiment on Pseudomonas aeruginosa. For the same compound, the MIC in experiment [4] came to 2.5 µg/mL (≈ 7.5 µM); with Escherichia coli, 0.1 µg/mL (≈ 0.3 µM); in the experiment with Streptococcus pyogenes it was 1.6 µg/mL (≈ 4.8 µM); with Enterococcus faecalis it was 1.6 µg/mL (≈ 4.8 µM); in the experiment with Klebsiella pneumoniae, 0.2 µg/mL (≈ 0.6 µM). The Geometric mean MIC over Gram-negative bacteria (µg/mL) in the experiment on Bacteria [5] worked out at 0.23. In addition, the “Geometric mean MIC over Gram-positive bacteria (µg/mL)” value with Bacteria [6] is reported as 1.05.

For the origin of these results see ChEMBL document CHEMBL1125826, “Synthesis and biological activity of 5-amino- and 5-hydroxyquinolones, and the overwhelming influence of the remote N1-substituent in determining the structure-activity relationship” (1991).
